Source: BindingDB's records for doi:10.1021/jm9708588 (National University of Singapore, 1998)

Experiments:
[1] = molecular target: T1, Muscarinic acetylcholine receptor M1 (Rattus norvegicus, UniProt P08482); experiment: Binding affinity to Muscarinic acetylcholine receptor M1 by measuring its ability to displace [3H]pirenzepine from rat cerebral cortex
T1 sequence (P08482 whole entry): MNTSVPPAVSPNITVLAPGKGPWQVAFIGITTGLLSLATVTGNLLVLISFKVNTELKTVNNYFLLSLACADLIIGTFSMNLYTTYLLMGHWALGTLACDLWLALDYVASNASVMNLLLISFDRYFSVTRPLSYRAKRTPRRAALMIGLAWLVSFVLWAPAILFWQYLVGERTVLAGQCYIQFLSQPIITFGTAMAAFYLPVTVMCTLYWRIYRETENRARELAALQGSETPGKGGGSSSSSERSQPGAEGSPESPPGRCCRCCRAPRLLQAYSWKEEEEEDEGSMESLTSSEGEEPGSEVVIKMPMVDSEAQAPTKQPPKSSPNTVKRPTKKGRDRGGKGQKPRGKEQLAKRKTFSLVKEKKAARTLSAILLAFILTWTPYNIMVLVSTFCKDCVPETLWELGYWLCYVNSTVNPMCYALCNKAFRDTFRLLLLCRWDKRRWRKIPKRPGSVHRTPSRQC

[2] = The compound was evaluated for its ability to inhibit [3H]NMS binding to Muscarinic acetylcholine receptor in heart
[3] = molecular target: Muscarinic acetylcholine receptor M3 (Rattus norvegicus, UniProt P08483); experiment: Binding affinity to Muscarinic acetylcholine receptor M3 by measuring its ability to displace [3H]N-methylscopolamine binding in rat submandibulary gland
How it was run: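 Rat submandibulary gland membranes prepared in Na+/Mg2+ HEPES buffer pH 7.4. Nonspecific binding defined with 1 μM (±)-QNB. Pellet obtained by centrifugation and counted by scintillation. Triplicate determinations. Ki derived from IC50 by Cheng–Prusoff.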

Muscarinic acetylcholine receptor M3, sequence (P08483 whole entry): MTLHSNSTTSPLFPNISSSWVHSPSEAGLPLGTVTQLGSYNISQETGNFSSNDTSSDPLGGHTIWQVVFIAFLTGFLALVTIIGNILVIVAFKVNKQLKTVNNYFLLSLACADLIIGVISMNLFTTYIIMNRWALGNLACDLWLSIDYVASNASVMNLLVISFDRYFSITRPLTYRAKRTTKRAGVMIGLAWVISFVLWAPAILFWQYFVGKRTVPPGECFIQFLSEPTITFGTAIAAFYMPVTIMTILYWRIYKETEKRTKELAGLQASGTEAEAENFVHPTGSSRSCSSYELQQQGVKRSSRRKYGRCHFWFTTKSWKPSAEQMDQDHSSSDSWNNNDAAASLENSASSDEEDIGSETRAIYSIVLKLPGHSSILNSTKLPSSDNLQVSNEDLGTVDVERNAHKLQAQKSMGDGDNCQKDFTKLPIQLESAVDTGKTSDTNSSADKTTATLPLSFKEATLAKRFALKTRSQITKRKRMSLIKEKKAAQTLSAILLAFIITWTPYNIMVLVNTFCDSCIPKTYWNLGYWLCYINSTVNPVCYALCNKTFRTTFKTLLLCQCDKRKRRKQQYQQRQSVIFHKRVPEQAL

SMILES | Ki [1] [µM] | Ki [2] [µM] | Ki [3] [µM]
C#CC(CC)ON=C1CCN(C)CC1 (stereo unspecified) | 6.3 | – | –
CC#CCCON=C1CCN(C)CC1 | 1.99 | – | –
C#CCCCON=C1CC2CCC(C1)N2C | 0.63 | – | –
CON=C1CCN(C)CC1 | 50.1 | – | –
C#CCC(C)ON=C1CC2CCC(C1)N2C (stereo unspecified) | 0.1 | – | –
CC#CCON=C1CCN(C)CC1 | 3.98 | – | –
CC#CCCON=C1CC2CCC(C1)N2C | 0.794 | – | –
C#CC(C)ON=C1CC2CCC(C1)N2C (stereo unspecified) | 9.99 | – | –
C#CCCON=C1CCN(C)CC1 | 1.58 | – | –
C#CCCCON=C1CCN(C)CC1 | 7.94 | – | –
C#CCCON=C1CC2CCC(C1)N2C | 1.58 | – | –
C#CC(CC)ON=C1CC2CCC(C1)N2C (stereo unspecified) | 0.316 | – | –
CON=C1CC2CCC(C1)N2C | 999 | – | –
CN1C2CCC1CC(=NO)C2 | 501 | – | –
CCC#CCON=C1CCN(C)CC1 | 3.98 | – | –
CCC#CCON=C1CC2CCC(C1)N2C | 5.01 | 63.1 | –
CC#CCON=C1CC2CCC(C1)N2C | 0.501 | – | –
C#CCON=C1CC2CCC(C1)N2C | 1.25 | – | –
O=C1CCCN1CC#CCN1CCCC1 [1-[4-(2-oxo-pyrrolidin-1-yl)-but-2-ynyl]-pyrrolidinium] | 0.63 | – | –
C#CCON=C1CCN(C)CC1 | 50.1 | – | –
C#CCC(C)ON=C1CCN(C)CC1 (stereo unspecified) | 3.16 | – | –
C[N+](C)(C)CC#CCOC(=O)Nc1cccc(Cl)c1 [McN-A-343] | 5.01 | – | 2.51
CN1CCC(=NO)CC1 | 501 | – | –
C#CC(C)ON=C1CCN(C)CC1 (stereo unspecified) | 5.01 | – | –
